Source: PubChem BioAssay (several laboratories)
APOBEC3A inh: human APOBEC3A DNA deaminase inhibition; AID 493011; P31941; inhibition, % at 20 µM; 0.41% of 330,000 active; recombinant A3A, FAM/TAMRA ssDNA deamination fluorescence;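 active = at least 40% inhibition at 20 µM here, with at most 30% in a related deaminase screen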
Target sequence (P31941 whole entry, looked up): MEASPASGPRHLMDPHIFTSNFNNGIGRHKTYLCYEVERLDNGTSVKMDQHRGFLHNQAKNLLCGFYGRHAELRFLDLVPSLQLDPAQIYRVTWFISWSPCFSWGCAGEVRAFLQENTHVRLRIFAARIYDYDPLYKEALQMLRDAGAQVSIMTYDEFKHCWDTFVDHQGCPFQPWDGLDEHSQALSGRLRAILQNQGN
HCV NS3 hel inh: inhibitors of Hepatitis C virus NS3 helicase; NS3 helicase DNA unwinding, Cy5 molecular beacon fluorescence; AID 1800; 0.56% of 290,000 active; inhibition, % at 10.9 µM;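 active = inhibition above the mean of all tested compounds plus 3 SD, set per campaign, cut at about 35% in these data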
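Material: hepatitis C virus NS3 helicase domain fragment enzyme; measured by: Cy5 fluorescence, 0 and 60 min reads; control set: DMSO and thioflavine S; incubation: 60 min unwinding reaction at 25 °C after ATP addition; read-out basis: % inhibition from 60/0 min fluorescence ratio, DMSO 0%, thioflavine S 100%; repeats: singlicate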
APOBEC3G inh: APOBEC3G (human) deaminase inhibition | 0.28% of 330,000 active | inhibition, % at 20 µM | recombinant A3G, ssDNA deamination FAM/TAMRA fluorescence;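 active = inhibition of at least 40% at 20 µM, with no more than 30% in the related APOBEC3A deaminase screen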
core dimer inh: HCV core protein dimerization inhibition; TR-FRET GST/Flag-core106 dimerization, 1536-well; inhibition, % at 5 µM; 0.33% of 300,000 active;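 active = inhibition above the mean of all tested compounds plus 3 SD, set per screening campaign, cut at about 45% in these data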
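Test system: GST/Flag-tagged HCV core106 proteins; Medium: KF-containing HEPES buffer, pH 7.45, DTT, CHAPS, BSA; Times: compound-protein-antibody incubation 4 h at 22.5 °C; Detection: TR-FRET 671 and 617 nm emission; Benchmarks: wells lacking GST-core106 and wells with excess unlabelled core106.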
ABHD5 PLIN5 PPI: blocks binding of human ABHD5 to perilipin-5; Split G. princeps luciferase complementation, luminescence, 4 h; inhibition, % at 4 µM; 0.78% of 360,000 active; AID 602281;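 active = inhibition above the mean inhibition across every tested compound plus 3 SD, cut at about 22% in these data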
PRMT1 FP inh: PRMT1 (human) inhibition, primary screen. AID 652257. recombinant PRMT1, activity-based probe fluorescence polarization. Q99873. inhibition, % at 2.79 µM. 1.3% of 370,000 active;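 active = inhibition above about 21% made by adding two undisclosed values, limit read from the data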
PRMT1 inh conf: PRMT1 (human) inhibition, FP confirmation | shares compounds with PRMT1 FP inh | recombinant His-PRMT1, activity-based probe fluorescence polarization | inhibition, % at 2.79 µM | 42% of 3,300 active | AID 687036;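 active = mean inhibition across replicates above the hit cutoff derived for the earlier primary screen, cut at about 22% in these data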
A number is an active result. The list is not random: actives were taken first. Their share in the collection is about 2.9%.

What do the screens show for `OCCN1CCN(C(=S)c2ccc(Cl)cc2)CC1`?
APOBEC3A inh: inactive; HCV NS3 hel inh: inactive; APOBEC3G inh: inactive; core dimer inh: inactive; ABHD5 PLIN5 PPI: inactive; PRMT1 FP inh: 32; PRMT1 inh conf: 40

How did COc1ccc(N=Nc2nc3cc(Br)c(Br)cc3n2C)c(OC)c1 do in these assays?
HCV NS3 hel inh: inactive; core dimer inh: inactive; ABHD5 PLIN5 PPI: inactive; PRMT1 FP inh: 69; PRMT1 inh conf: 49

Results for CCOC(=O)C1=C(O)/C(=C/c2ccc(CNC(=O)C(=O)Nc3ccc(C)cc3)o2)N=C1C ?
APOBEC3A inh: inactive; HCV NS3 hel inh: inactive; APOBEC3G inh: inactive; core dimer inh: inactive; ABHD5 PLIN5 PPI: inactive; PRMT1 FP inh: 48; PRMT1 inh conf: inactive

How did COC(=O)[C@]12C[C@H](CC(=O)NCc3ccc(C)o3)C(=O)N(Cc3ccco3)C1=C[C@H](C(C)(C)C)O[C@@H]2C do in these assays?
PRMT1 FP inh: inactive

What do the screens show for `O=C(CSC1=NCCN1)NC(c1ccccc1)c1ccccc1`?
APOBEC3A inh: inactive; HCV NS3 hel inh: inactive; APOBEC3G inh: inactive; core dimer inh: inactive; ABHD5 PLIN5 PPI: inactive; PRMT1 FP inh: 41; PRMT1 inh conf: 26

Results for Cc1ccc2nc(-c3ccco3)c(Cc3ccccc3C(F)(F)F)n2c1 ?
PRMT1 FP inh: 33; PRMT1 inh conf: inactive

Results for CCN(CC)CCN1C(=O)c2cccc3cc(N)cc(c23)C1=O ?
APOBEC3A inh: inactive; HCV NS3 hel inh: inactive; APOBEC3G inh: inactive; core dimer inh: inactive; ABHD5 PLIN5 PPI: inactive; PRMT1 FP inh: 25; PRMT1 inh conf: 22

How did CCc1c(O)nc(SCC(=O)Nc2ccc(Br)cc2)n(-c2ccc(C)cc2)c1=O do in these assays?
APOBEC3A inh: inactive; HCV NS3 hel inh: inactive; APOBEC3G inh: inactive; core dimer inh: inactive; ABHD5 PLIN5 PPI: inactive; PRMT1 FP inh: 45.4; PRMT1 inh conf: 33.1

Results for CC1CCCCN1C(=O)C1COc2ccccc2O1 (centres undefined) ?
APOBEC3A inh: inactive; HCV NS3 hel inh: inactive; APOBEC3G inh: inactive; core dimer inh: inactive; ABHD5 PLIN5 PPI: inactive; PRMT1 FP inh: inactive

Results for CN1CCc2c(sc3c2C(=O)NC(c2ccco2)N3)C1 (centres undefined) ?
APOBEC3A inh: inactive; HCV NS3 hel inh: inactive; APOBEC3G inh: inactive; core dimer inh: inactive; ABHD5 PLIN5 PPI: inactive; PRMT1 FP inh: 27; PRMT1 inh conf: inactive

How did COc1ccc(CN(C)C(=O)c2cccc(NC(=O)CC3SC(N4CCCCC4)=NC3=O)c2)c(OC)c1 (centres undefined) do in these assays?
ABHD5 PLIN5 PPI: inactive; PRMT1 FP inh: inactive

Results for C=CCC(C=C)S(=O)(=O)c1ccc(C)cc1 (centres undefined) ?
APOBEC3A inh: inactive; HCV NS3 hel inh: inactive; APOBEC3G inh: inactive; core dimer inh: inactive; ABHD5 PLIN5 PPI: inactive; PRMT1 FP inh: inactive

What do the screens show for `CCC(C)(C)n1nnnc1C(c1ccc(O)c(OC)c1)N1CCN(c2nc3ccccc3s2)CC1` (centres undefined)?
APOBEC3A inh: inactive; HCV NS3 hel inh: inactive; APOBEC3G inh: inactive; core dimer inh: inactive; ABHD5 PLIN5 PPI: inactive; PRMT1 FP inh: 36; PRMT1 inh conf: 36

Results for Nc1cccc(-c2nc3ccccc3s2)c1 ?
APOBEC3A inh: inactive; HCV NS3 hel inh: inactive; APOBEC3G inh: inactive; core dimer inh: inactive; ABHD5 PLIN5 PPI: inactive; PRMT1 FP inh: inactive

How did COC(=O)CSc1nnc(SCc2ccccc2)s1 do in these assays?
APOBEC3A inh: inactive; HCV NS3 hel inh: inactive; APOBEC3G inh: inactive; core dimer inh: inactive; ABHD5 PLIN5 PPI: inactive; PRMT1 FP inh: inactive

How did Fc1ccc2c(c1)Sc1ccc(Cl)cc1CC2N1CCN(CCC2OCCO2)CC1 (centres undefined) do in these assays?
APOBEC3A inh: inactive; APOBEC3G inh: inactive; core dimer inh: inactive; ABHD5 PLIN5 PPI: inactive; PRMT1 FP inh: inactive

How did Cc1ccc(NC(=O)CSc2nc(O)c(Cc3ccccc3)c(=O)n2-c2ccccc2)cc1 do in these assays?
APOBEC3A inh: inactive; HCV NS3 hel inh: inactive; APOBEC3G inh: inactive; core dimer inh: inactive; ABHD5 PLIN5 PPI: inactive; PRMT1 FP inh: 32.7; PRMT1 inh conf: 28.9

How did O=[N+]([O-])c1ccc(N=Nc2ccc(O)cc2O)cc1 do in these assays?
APOBEC3A inh: inactive; HCV NS3 hel inh: inactive; APOBEC3G inh: inactive; core dimer inh: inactive; ABHD5 PLIN5 PPI: inactive; PRMT1 FP inh: inactive

How did CCN1CC=C2C(C#N)=C(N)C(C#N)(C#N)[C@H](c3cccc(OC)c3OC)[C@H]2C1 do in these assays?
APOBEC3A inh: inactive; HCV NS3 hel inh: inactive; APOBEC3G inh: inactive; core dimer inh: inactive; ABHD5 PLIN5 PPI: inactive; PRMT1 FP inh: 37; PRMT1 inh conf: inactive

What do the screens show for `COC(=O)c1ccc2nc(-c3ccccc3)c(Cc3ccsc3)n2c1`?
ABHD5 PLIN5 PPI: inactive; PRMT1 FP inh: inactive
